Usually MIC stands for the lowest concentration that inhibits growth of the organism.

Experimental findings from ChEMBL document CHEMBL1649458, “Antibiotic resistance in Pseudomonas aeruginosa strains with increased mutation frequency due to inactivation of the DNA oxidative repair system” (2009) are described below.

Test [1] deals with Pseudomonas aeruginosa. The test can be described thus: Antimicrobial activity against Pseudomonas aeruginosa PAO1 selected in presence of Ceftazidime by Etest. The test is classed as functional. In a few lines: (§1)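 Resistant colonies picked from population-analysis plates (5% blood agar with twofold antibiotic dilutions) and passaged three times in antibiotic-free LB before Etest MIC determination. MIC is the mean of four colonies, two successive determinations per colony; PAO1 after tobramycin selection is the mean of two colonies.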

In test [2] the test system is Pseudomonas aeruginosa. The test can be described thus: Antimicrobial activity against Pseudomonas aeruginosa PAO1 harboring DNA oxidative repair system mutT mutant gene selected in presence of tobramycin by Etest. The test is classed as functional. In a few lines:
as §1

Test [3] concerns Pseudomonas aeruginosa. The test can be described thus: Antimicrobial activity against Pseudomonas aeruginosa PAO1 harboring DNA oxidative repair system mutM mutant gene selected in presence of Ceftazidime by Etest. The test is classed as functional. Summed up: as §1
The test system of test [4] is Pseudomonas aeruginosa. The test can be described thus: Antimicrobial activity against Pseudomonas aeruginosa PAO1 harboring DNA oxidative repair system deltamutT::Gm mutant gene by Etest. The test is classed as functional. Summed up:
(§2)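 MICs by Etest per manufacturer's instructions on P. aeruginosa strains grown in LB; plates incubated at 37°C.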

Test [5] has as its system Pseudomonas aeruginosa. The test can be described thus: Antimicrobial activity against Pseudomonas aeruginosa PAO1 harboring DNA oxidative repair system mutY mutant gene selected in presence of Ceftazidime by Etest. The test is classed as functional. In a few lines: as §1
In test [6] the test system is Pseudomonas aeruginosa. The test can be described thus: Antimicrobial activity against Pseudomonas aeruginosa PAO1 harboring DNA oxidative repair system deltamutM::Gm mutant gene by Etest. The test is classed as functional. In a few lines:
as §2

Test [7] has as its system Pseudomonas aeruginosa. The test can be described thus: Antimicrobial activity against Pseudomonas aeruginosa PAO1 selected in presence of tobramycin by Etest. The test is classed as functional. Summed up:
as §1

For test [8], the system named is Pseudomonas aeruginosa. The test can be described thus: Antimicrobial activity against Pseudomonas aeruginosa PAO1 assessed as microbial doubling time. The test is classed as functional. Summed up:
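Overnight LB cultures diluted to OD600 0.01 in LB and grown at 37°C. OD600 read every 20 min until stationary phase. OD600 plotted against time on a semilog scale, and doubling time taken from the slope of the straight exponential-phase segment. Value is the mean of three separate cultures ± standard deviation.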

The subject of test [9] is Pseudomonas aeruginosa. The test can be described thus: Antimicrobial activity against Pseudomonas aeruginosa PAO1 harboring DNA oxidative repair system deltamutY::Gm mutant gene assessed as doubling time. The test is classed as functional. Summed up:
(§3)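 Overnight LB cultures adjusted to OD600 0.01 and grown at 37°C; OD600 read every 20 min to stationary phase. Doubling time taken from the slope of the exponential phase on a semilog plot; mean ± SD of three individual cultures.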

Test [10] deals with Pseudomonas aeruginosa. The test can be described thus: Antimicrobial activity against Pseudomonas aeruginosa PAO1 harboring DNA oxidative repair system deltamutM::Gm mutant gene assessed as doubling time. The test is classed as functional. In a few lines:
as §3

In test [11] the test system is Pseudomonas aeruginosa. The test can be described thus: Antimicrobial activity against Pseudomonas aeruginosa PAO1 harboring DNA oxidative repair system mutT mutant gene selected in presence of Ceftazidime by Etest. The test is classed as functional. Summed up:
as §1

The test system of test [12] is Pseudomonas aeruginosa. The test can be described thus: Antimicrobial activity against Pseudomonas aeruginosa PAO1 harboring DNA oxidative repair system mutY mutant gene selected in presence of tobramycin by Etest. The test is classed as functional. In a few lines: as §1
Test [13] has as its system Pseudomonas aeruginosa. The test can be described thus: Antimicrobial activity against Pseudomonas aeruginosa PAO1 selected in presence of ciprofloxacin by Etest. The test is classed as functional. Summed up:
as §1

In test [14] the test system is Pseudomonas aeruginosa. The test can be described thus: Antimicrobial activity against Pseudomonas aeruginosa PAO1 by Etest. The test is classed as functional. In a few lines:
as §2

Test [15] relates to Pseudomonas aeruginosa. The test can be described thus: Antimicrobial activity against Pseudomonas aeruginosa PAO1 harboring DNA oxidative repair system deltamutY::Gm mutant gene by Etest. The test is classed as functional. Summed up:
as §2

Test [16] has as its system Pseudomonas aeruginosa. The test can be described thus: Antimicrobial activity against Pseudomonas aeruginosa PAO1 harboring DNA oxidative repair system mutT mutant gene selected in presence of ciprofloxacin by Etest. The test is classed as functional. Summed up: as §1
Test [17] relates to Pseudomonas aeruginosa. The test can be described thus: Antimicrobial activity against Pseudomonas aeruginosa PAO1 harboring DNA oxidative repair system mutY mutant gene selected in presence of ciprofloxacin by Etest. The test is classed as functional. In a few lines: as §1
Test [18] relates to Pseudomonas aeruginosa. The test can be described thus: Antimicrobial activity against Pseudomonas aeruginosa PAO1 harboring DNA oxidative repair system mutM mutant gene selected in presence of ciprofloxacin by Etest. The test is classed as functional. In a few lines:
as §1

Test [19] has as its system Pseudomonas aeruginosa. The test can be described thus: Antimicrobial activity against Pseudomonas aeruginosa PAO1 harboring DNA oxidative repair system deltamutT::Gm mutant gene assessed as doubling time. The test is classed as functional. Summed up: as §3
Test [20] has as its system Pseudomonas aeruginosa. The test can be described thus: Antimicrobial activity against Pseudomonas aeruginosa PAO1 harboring DNA oxidative repair system mutM mutant gene selected in presence of tobramycin by Etest. The test is classed as functional. In a few lines:
as §1

Test [21] deals with Pseudomonas aeruginosa. The test can be described thus: Selectivity ratio of MIC for Pseudomonas aeruginosa PAO1 harboring DNA oxidative repair system mutY mutant gene selected in presence of tobramycin to MIC for Pseudomonas aeruginosa PAO1 harboring DNA oxidative repair system mutY mutant gene. The test is classed as functional.
For test [22], the system named is Pseudomonas aeruginosa. The test can be described thus: Selectivity ratio of MIC for Pseudomonas aeruginosa PAO1 harboring DNA oxidative repair system mutT mutant gene selected in presence of tobramycin to MIC for Pseudomonas aeruginosa PAO1 harboring DNA oxidative repair system mutT mutant gene. The test is classed as functional.
Test [23] relates to Pseudomonas aeruginosa. The test can be described thus: Antimicrobial activity against Pseudomonas aeruginosa PAO1 harboring DNA oxidative repair system […] mutant gene complemented with wild type DNA oxidative repair system mutY gene. The test is classed as functional, organism-based.
Test [24] relates to Pseudomonas aeruginosa. The test can be described thus: Antimicrobial activity against Pseudomonas aeruginosa PAO1 harboring DNA oxidative repair system mutY mutant gene complemented with wild type DNA oxidative repair system mutY gene. The test is classed as functional, organism-based.
Test [25] relates to Pseudomonas aeruginosa. The test can be described thus: Antimicrobial activity against Pseudomonas aeruginosa PAO1 harboring DNA oxidative repair system mutT mutant gene complemented with wild type DNA oxidative repair system mutT gene. The test is classed as functional, organism-based.

Values after ≈ are worked out from the molar mass of the structure shown. Active and inactive are the calls of the source. The rule behind the calls is not given here.

As for `CC(C)(O/N=C(\C(=O)N[C@@H]1C(=O)N2C(C(=O)[O-])=C(C[n+]3ccccc3)CS[C@H]12)c1csc(N)n1)C(=O)O` [CEFTAZIDIME], the minimum inhibitory concentration (MIC) came to 20 µg/mL in test [1]; 0.38 µg/mL in test [2]; 26 µg/mL in test [3]; 2 µg/mL (≈ 3.66 µM) in [4]; 18 µg/mL in test [5]; 1.5 µg/mL (≈ 2.74 µM) in test [6]. Besides, the minimal inhibitory concentration (MIC) in test [7] came to 0.5 µg/mL; in test [11] it was 18 µg/mL; in [12], 0.69 µg/mL; in test [13] it was 0.44 µg/mL; in [14], 2 µg/mL (≈ 3.66 µM); in test [15], 1.5 µg/mL (≈ 2.74 µM). For the same molecule, the minimum inhibitory concentration (MIC) in test [16] is 0.44 µg/mL; in test [17], 0.47 µg/mL; in test [18] it was 0.44 µg/mL; in test [20], 0.63 µg/mL. The Time in test [8] is 26 min; in test [9], 25.7 min; in [10], 27.3 min; in test [19] it was 27.7 min.

In the case of `CN(C)[C@@H]1C(O)=C(C(N)=O)C(=O)[C@@]2(O)C(O)=C3C(=O)c4c(O)cccc4[C@@](C)(O)[C@H]3C[C@@H]12` [TETRACYCLINE], the MIC is 4.25 µg/mL in test [2]; 10 µg/mL in test [7]; 5.5 µg/mL in test [12]; 256 µg/mL in [13]; 256 µg/mL in test [16]; 256 µg/mL in test [17]. The MIC was 256 µg/mL in test [18] and 18 µg/mL in test [20].

Take `O=C(N[C@H](CO)[C@H](O)c1ccc([N+](=O)[O-])cc1)C(Cl)Cl` [CHLORAMPHENICOL]: the MIC in [2] was determined as 20 µg/mL; in test [7], 28 µg/mL; in [12] it was 86 µg/mL; in test [13], 256 µg/mL; in test [16], 256 µg/mL; in test [17] it was 256 µg/mL. Moreover, the MIC is 256 µg/mL in [18] and 56 µg/mL in [20]. In addition, the “fold change (FC)” value is on record as 2 in [21] and 3 in test [22].

`NC[C@H]1O[C@H](O[C@H]2[C@H](O)[C@@H](O[C@H]3O[C@H](CO)[C@@H](O)[C@H](N)[C@H]3O)[C@H](N)C[C@@H]2N)[C@H](N)C[C@@H]1O` [TOBRAMYCIN]: the minimum inhibitory concentration (MIC) was 1.75 µg/mL in test [1]; 0.9 µg/mL in [2]; 2 µg/mL in test [3]; 1.5 µg/mL (≈ 3.21 µM) in [4]; 2 µg/mL in test [5]; 1.5 µg/mL (≈ 3.21 µM) in [6]. In addition, the MIC in test [7] is 6 µg/mL; in test [11] it was 2 µg/mL; in test [12], 3.75 µg/mL; in [13] it was 1.06 µg/mL; in test [14], 1.5 µg/mL (≈ 3.21 µM); in test [15], 1.5 µg/mL (≈ 3.21 µM). For the same molecule, the minimum inhibitory concentration (MIC) came to 1.25 µg/mL in [16], 1.37 µg/mL in [17], 1.19 µg/mL in test [18] and 3.5 µg/mL in test [20]. For the same molecule, the result in test [23], in test [24] and in test [25] was Active. The Time in test [8] is on record as 26 min; in test [9], 25.7 min; in [10], 27.3 min; in [19], 27.7 min.

`O=C(O)c1cn(C2CC2)c2cc(N3CCNCC3)c(F)cc2c1=O` [CIPROFLOXACIN]: the minimal inhibitory concentration (MIC) in test [2] amounted to 0.08 µg/mL; in [3], 0.13 µg/mL; in test [5], 0.17 µg/mL; in test [6] it was 0.19 µg/mL (≈ 0.573 µM); in [7] it was 0.32 µg/mL; in test [11] it was 0.16 µg/mL. Further, the minimum inhibitory concentration (MIC) is 0.16 µg/mL in test [12]; 0.75 µg/mL in test [13]; 0.19 µg/mL (≈ 0.573 µM) in test [14]; 0.19 µg/mL (≈ 0.573 µM) in test [15]; 0.75 µg/mL in [16]; 0.75 µg/mL in [17]. Further, the results for the minimal inhibitory concentration (MIC) in [18] and in test [20] were 0.88 µg/mL and 0.11 µg/mL, respectively. Besides, the Time in [8] is 26 min; in test [9] it was 25.7 min; in test [10] it was 27.3 min; in test [19] it was 27.7 min.

On to `CCN1CCN(C(=O)N[C@@H](C(=O)N[C@@H]2C(=O)N3[C@@H]2SC(C)(C)[C@@H]3C(=O)O)c2ccccc2)C(=O)C1=O` [PIPERACILLIN], for which the minimum inhibitory concentration (MIC) in test [4], in test [6], in test [14] and in test [15] was 2 µg/mL (≈ 3.86 µM) each time. Further, the outcome in test [23] and in test [24] was Active. In addition, the Time in test [8] turned out to be 26 min; in test [9], 25.7 min; in [10], 27.3 min; in test [19], 27.7 min.

For the molecule `C[C@H]1[C@H](NC(=O)/C(=N\OC(C)(C)C(=O)O)c2csc(N)n2)C(=O)N1S(=O)(=O)O` [AZTREONAM], the MIC came out at 1.5 µg/mL (≈ 3.44 µM) in test [4], 1.5 µg/mL (≈ 3.44 µM) in test [6], 1.5 µg/mL (≈ 3.44 µM) in test [14] and 1 µg/mL (≈ 2.3 µM) in test [15]. For the same molecule, the result in test [23] and in test [24] was Active. The Time in test [8] is recorded as 26 min; in test [9], 25.7 min; in [10], 27.3 min; in [19] it was 27.7 min.
